This is a sample that favours compounds with a hit; in the whole collection about 3.9% have one here.
NF-kB expr up = activators of NF-kB expression in neurons, primary screen, cell-based, HTS; human neuronal cells, NF-kB reporter expression; hits give high values; fold change at 12.5 µM; 190,000 compounds, 1.6% hits; in the data active = fold change above about 3.3
APP 5'UTR act = activators of APP 5'UTR luciferase reporter, primary screen, SH-SY5Y cells | SH-SY5Y APP 5'UTR luciferase reporter, luminescence; zero percent = DMSO vehicle wells | activation, % at 2 µM | 190,000 compounds, 1% hits | AID 1276, 2008;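 active = activation above a set limit, based on mean plus 3 SD of controls, cut at about 140% in these data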
STAT3 act = IL-6 driven STAT3 reporter potentiators, primary screen, U3A cells, luciferase, luminescence, MLSCN library; activation (% of control), % at 5.6 µM; AID 871, 2007; IL-6 STAT3-luciferase reporter; 100% = signal with IL-6 EC80 alone; 190,000 compounds, 0.91% hits;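 active = activation above the screen-wide mean of compound activation plus 3 SD, cut at about 130% in these data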
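Material: STAT3-luciferase reporter U3A cells. Controls: IL-6-treated wells, 100% activation. Read-out: % activation versus median of IL-6-stimulated wells. Probe or stimulus: IL-6 stimulus at 33 ng/mL final. Timing: compound 1 h, then IL-6 6 h at 37 °C. Signal: reporter luminescence signal.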
Pf gamet viab = late stage P. falciparum gametocyte viability inhibitors, primary screen, ATP luminescence, HTS; AID 743093, 2013; 150,000 compounds, 0.065% hits; inhibition, % at 10.9 µM; P. falciparum stage V gametocytes, 24 h;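 active = inhibition above the mean plus 3 SD of compounds within the control limits, set per campaign, cut at about 38% in these data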
STAT1 inh = STAT1 signaling inhibitors, primary screen, cell-based, HTS, luciferase reporter. NIH 3T3 STAT1-luciferase reporter, IFN-gamma, luminescence. inhibition, % at 5.5 µM. 200,000 compounds, 0.35% hits. AID 920, 2007;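 active = inhibition above a set limit, the mean inhibition across all tested compounds plus 3 SD, cut at about 34% in these data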
STAT1 activator = STAT1 signaling activators, primary screen, cell-based, HTS, luciferase reporter; NIH 3T3 STAT1-luciferase reporter, IFN-gamma, luminescence; 100% = IFN-gamma alone, no compound; activation (% of control), % at 5.5 µM; 200,000 compounds, 2.6% hits; AID 932, 2007;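 active = activation above the screen-wide mean activation plus 3 SD, cut at about 130% in these data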
Numbers stand for hits; . = inactive; / = no result given.

SMILES	NF-kB expr up	APP 5'UTR act	STAT3 act	Pf gamet viab	STAT1 inh	STAT1 activator
Cc1csc(NC(=O)c2cc3c(s2)CCCC3)n1	.	165	.	.	.	.
COc1ccccc1CNC(=O)c1cc2c(=O)[nH]c3ccccc3c2n1C	.	.	.	/	.	.
C#CCOCCOCCOCCNc1nc(N2CCN(C(=O)Cn3cc(CC(C)O)nn3)CC2)nc(N2CCN(C(=O)[C@H]([C@@H](C)CC)n3cc(CCCCN)nn3)CC2)n1 (stereo not given in full)	/	/	/	.	/	/
CCn1c(P(C)(=O)O)nc2cc(NC(=O)c3ccccc3Cl)ccc21	.	.	.	.	.	.
O=C1CCCCC/C1=N/Nc1ccc(OCc2ccccc2)cc1	/	/	/	.	/	/
Oc1ccc(N=Nc2c(O)ccc3ccccc23)cc1	.	.	.	.	.	.
Cc1oncc1-c1csc(-c2ccccc2Cl)n1	.	.	.	.	.	143.0
Cc1cc(C(=O)COC(=O)c2cc(O)c3ccccc3c2O)c(C)n1CC1CCCO1 (stereo not given)	.	.	146	/	.	.
CCN(CC)CCN(C(=O)c1ccc(CN2CCCCC2)o1)C(C(=O)NC1CCCCC1)c1ccc(F)cc1 (stereo not given)	.	.	.	.	.	.
O=C1C=C(/C=C/c2ccccc2)C[C@@H](c2ccc3c(c2)OCO3)C1	/	/	/	.	/	/
CCNC(=O)c1ccc(CSc2ccc(Cl)cc2)cc1	.	.	.	.	.	.
COc1cccc(-c2nc(-c3ccc4c(c3)NC(=O)CO4)cs2)c1	.	.	.	.	.	142.0
CC(C)c1nnc(NC(=O)CCC(=O)Nc2ccc3cn[nH]c3c2)s1	/	/	/	.	/	/
O=C(/C=C/c1ccccc1Cl)c1ccccc(=O)c1O	26	.	.	.	.	.
CCOc1ccc2nc(-c3ccccc3)[nH]c2c1	5.43	142.2	.	/	.	139.3
Clc1cccc(Nc2nc(-c3cccnc3)cs2)c1	.	.	157	.	.	139
O=C(CCSc1ccc(Cl)cc1)NC1CCCCC1	.	.	.	/	.	.
Cc1cc2nc(-c3ccc(SCc4ccccn4)nc3)[nH]c2cc1C	.	.	.	.	.	135
CS(=O)(=O)Nc1ccc(C(=O)Nc2ccc(S(=O)(=O)N3CCCC3)cc2)cc1	.	.	.	.	.	.
N/C(=N\OC(=O)c1ccccc1Cl)c1cccnc1	5.66	.	.	/	.	140.2
O=C(Nn1c(SCc2cccc([N+](=O)[O-])c2)nc2ccccc2c1=O)c1ccccc1	.	.	.	.	.	149.5
O=C(Nc1cccnc1Cl)c1ccc2c(Cl)c3c(nc2c1)CCC3	5.9	242	.	.	.	135
Nc1n[nH]c(N)c1N=Nc1ccc2c(c1)OCO2	.	.	.	.	.	132.0
CC1(C)CC2CC(C)(CN2S(=O)(=O)c2ccc(C(=O)Nc3ccc(S(=O)(=O)N4CCOCC4)cc3)cc2)C1 (stereo not given)	.	.	.	.	.	.
COc1ccc(/C=N/NC(=O)c2nonc2C)cc1	.	.	.	/	.	129
SMILES	NF-kB expr up	APP 5'UTR act	STAT3 act	Pf gamet viab	STAT1 inh	STAT1 activator
CC(C)CNC(=S)Nc1ccc(Oc2ccccc2)cc1	.	.	.	.	.	.
Nc1nc(NCc2cccs2)nn1-c1ccccc1	/	.	.	/	.	.
NNc1nc(-c2ccccc2)nc2sc3c(c12)CCCC3	.	171	139	/	.	140
CC(=NCCCn1ccnc1)c1c(C)[nH]n(-c2ccc([N+](=O)[O-])cc2)c1=O	.	.	.	/	.	.
COC(=O)c1cccc(Oc2cccc(C(F)(F)F)c2)n1	.	.	.	.	.	.
Cc1ccnn1Cc1cc(C(=O)O)c2ccccc2n1	.	.	.	.	.	.
CN(C)c1ccc(N2CN=C3SCC(=O)N3C2)cc1	.	135.6	.	/	.	160.1
CN=c1scc(C)n1/N=C/c1ccc2c(c1)OCO2	8.6	208.6	.	.	.	.
COc1ccc2nc(NC(=O)c3ccoc3C)sc2c1	10.9	142.4	.	/	.	.
Oc1cccc(-c2nc3ccc4ccccc4c3c3c2CCC3)c1	3.83	.	.	/	.	141.5
COc1cc(C(=O)NCCc2ccc(S(=O)(=O)N3CCCC3)cc2)cc(OC)c1OC	.	.	.	.	.	.
COc1ccc(Oc2ccc(/C=C/C(=O)c3ccc(O)cc3)cc2[N+](=O)[O-])cc1	4.96	.	.	.	.	.
CCCSc1ccc2nc(-c3ccccc3)cn2c1	.	.	.	.	79	.
COc1ccc2oc(C(=O)Nc3nc4ccccc4[nH]3)c(C)c2c1	/	/	/	.	/	/
CC(C)(C)SCCNC(=O)CN(c1ccccc1)S(=O)(=O)c1ccccc1	.	.	.	.	.	.
CCOC(=O)c1[nH]c2ccccc2c1NC(=O)c1ccco1	.	.	.	/	.	.
Cc1ccccc1NC(=S)NNC(=O)c1ccoc1C	.	.	.	/	.	.
COc1ccc(-c2cc(=O)c3cc(O)ccc3o2)cc1	6.55	.	/	/	.	145.0
CC(C)(C)OC(=O)C[C@@H]1C/C=C\C[C@@H](CC(=O)N(CCO)Cc2ccccc2)C(=O)N[C@@H](c2ccccc2)COC1=O	/	/	/	.	/	/
CC1CCCN(C(=O)CSc2nnc(-c3ccncc3)n2C)C1 (stereo not given)	.	.	.	.	.	.
O=C(Nc1ccc2c(c1)OCO2)c1ccc2c(c1)OCO2	8.01	138.5	.	.	.	132.1
CCC(=O)Nc1cnc(NC(=O)c2cccc(F)c2)cc1C	.	.	.	.	.	142
CCSC1=NC2(CCCCC2)Nc2sc3c(c21)CCCC3	.	.	.	/	.	.
COc1ccccc1N1CCN(c2nccc(C)n2)CC1	/	/	/	.	/	/
Cc1noc(/C=C/c2cccs2)c1S(=O)(=O)N1CCC(C(=O)NCCCN2CCCC(C)C2)CC1 (stereo not given)	/	.	.	.	.	.
SMILES	NF-kB expr up	APP 5'UTR act	STAT3 act	Pf gamet viab	STAT1 inh	STAT1 activator
c1ccc(SCc2nc(-c3cccnc3)no2)cc1	.	.	.	/	.	132.6
Cn1c(=NC(=O)COc2ccccc2)sc2ccccc21	3.6	.	.	.	.	148
O=P(COCCOCCOCP(=O)(c1ccccc1)c1ccccc1)(c1ccccc1)c1ccccc1	.	.	.	.	.	.
O=C(/C(=N\Nc1ccccc1)Sc1nnnn1-c1ccccc1)c1ccccc1	.	.	.	/	.	.
COc1cccc(C=Nc2cc(C)cc(C)c2)c1O	.	.	.	/	.	.
CCCc1nc2ccc(NC(C)=O)cc2c(=O)n1Cc1ccc(Cl)cc1	3.66	.	.	.	.	142.6

From PubChem BioAssay
